# Most compounds without a hit are left out; they make up all but 4.9% or so of the library.
# FLuc inh counter – counter-screen for luciferase assay inhibitors: firefly luciferase inhibition; P08659; inhibition, % at 10 µM; ATPLite firefly luciferase biochemical luminescence, 10 min; AID 1006; 200,000 compounds, 1.5% hits;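 active = inhibition above about 50% when tested at 10 µM, limit read from the data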
# Target sequence (P08659 whole entry, looked up): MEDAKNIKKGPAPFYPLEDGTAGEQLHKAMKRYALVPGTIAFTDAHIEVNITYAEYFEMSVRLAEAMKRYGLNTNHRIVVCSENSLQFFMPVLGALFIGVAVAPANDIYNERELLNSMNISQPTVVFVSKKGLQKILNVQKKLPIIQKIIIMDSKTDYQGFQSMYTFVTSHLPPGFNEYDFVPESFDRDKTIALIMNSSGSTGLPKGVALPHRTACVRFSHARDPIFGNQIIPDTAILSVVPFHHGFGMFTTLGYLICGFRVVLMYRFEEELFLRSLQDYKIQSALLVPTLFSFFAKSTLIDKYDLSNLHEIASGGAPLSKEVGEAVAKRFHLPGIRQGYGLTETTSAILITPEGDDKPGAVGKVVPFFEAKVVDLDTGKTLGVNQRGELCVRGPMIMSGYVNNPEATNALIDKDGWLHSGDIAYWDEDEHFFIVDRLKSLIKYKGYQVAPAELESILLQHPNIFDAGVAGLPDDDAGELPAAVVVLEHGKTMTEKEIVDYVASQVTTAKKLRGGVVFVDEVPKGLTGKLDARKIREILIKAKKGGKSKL
# FLuc stim CS – firefly luciferase counter-screen for stimulation assays. ATPlite luciferase biochemical, luminescence, 10 min; 0 = ATP-free wells, 1 = DMSO control. AID 1027. activation factor at 10 µM. 200,000 tested, under 10 active. P08659;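 active = luciferase activation factor, scaled between plate controls, of at least 2 with compound at 10 µM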
#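 Material: Luciferase/luciferin reagent mix; Doses: test compounds dosed from 2 mM stocks in 100% DMSO; Schedule: 10 min incubation after luciferase reagent addition, room temperature; Measured by: luminescence from luciferase reaction; Read-out: luminescence gain marking luciferase activators.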
# STAT3 inh – STAT3 signaling inhibition. U3A cells, IL-6 STAT3-luciferase reporter, luminescence; host cell line lacks STAT1. AID 862. 190,000 compounds, 0.89% hits. inhibition, % at 5.5 µM;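 active = inhibition above the mean inhibition across all screened compounds plus 3 SD, cut at about 44% in these data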;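 note: 0% = DMSO only wells and 100% = 100 µM nifuroxazide control wells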
# STAT1 activator – increases IFN-gamma driven STAT1 reporter signal. NIH 3T3 STAT1-luciferase reporter, luminescence; 100% = IFN-gamma alone, no compound. activation (% of control), % at 5.5 µM. 200,000 compounds, 2.6% hits;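 active = activation above the screen-wide mean activation plus 3 SD, cut at about 130% in these data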;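 note: raw ratio to IFN-gamma control signal so 100% means no change and 0% no light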
# STAT3 act – activators of IL-6 induced STAT3 signaling; U3A cells, IL-6 STAT3-luciferase reporter, luminescence; 100% = signal with IL-6 EC80 alone; activation (% of control), % at 5.6 µM; 190,000 compounds, 0.91% hits; AID 871;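 active = activation above the screen-wide mean of compound activation plus 3 SD, cut at about 130% in these data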;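 note: 0% = background luminescence of wells with medium and substrate only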
#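 System – human U3A cells carrying STAT3-luciferase construct · Probe or stimulus – Interleukin-6, 33 ng/mL · Schedule – compound 1 h, then IL-6 6 h at 37 °C · Signal – luminescence from STAT3-driven luciferase reporter · Evaluation – percent of IL-6-only median luminescence · Benchmarks – IL-6-only high control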
# STAT1 blocker – STAT1 signaling inhibition | NIH 3T3 STAT1-luciferase reporter, IFN-gamma, luminescence | inhibition, % at 5.5 µM | 200,000 compounds, 0.35% hits;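 active = inhibition above a set limit, the mean inhibition across all tested compounds plus 3 SD, cut at about 34% in these data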;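 note: 0% = IFN-gamma with DMSO and 100% = IFN-gamma with 300 µM nifuroxazide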
# * = called active by the depositor.
SMILES,FLuc inh counter,FLuc stim CS,STAT3 inh,STAT1 activator,STAT3 act,STAT1 blocker
Cc1cccn2cc(-c3ccc(F)cc3)nc12,59*,0.4,11,130*,95,-33
COc1cc(/C=N/N=C2/C(=O)Nc3ccccc32)ccc1O,94*,0.1,-13,96,110,5
COc1ccc(NC(=O)c2ccccc2)c([N+](=O)[O-])c1,11,0.9,7,132*,98,-39
C/C(=N\Nc1ccc(F)cc1F)c1ccc(F)cc1,-5,1,20,113,86,-14
Cc1cc(C)cc(NC(=S)/N=C(\N)Nc2nc(C)c3ccccc3n2)c1,-4,1,24,87,78,14
Cc1cccc(OCCC(=O)N(C)CC(=O)Nc2cccc3ccccc23)c1,0,1,-7,105,109,-5
COc1cc(OC)cc(C(=O)/C=C2\Sc3ccccc3N2C)c1,15,0.8,18,131*,94,-35
Cc1ccc(C(=O)Oc2cccc(-n3cnnn3)c2)cc1,1,1,-10,135*,110,-40
COc1ccc(NC(=S)NC(=O)c2ccc(Br)o2)cc1,20,0.8,4,147*,100,-54
Cc1ccc(-c2nnc(-c3ccc4c(c3)OCO4)o2)cc1,52*,0.5,18,130*,91,-34
O=C(/C=C/c1ccc(Br)cc1)NC(=O)c1ccccc1O,91*,0.1,24,96,83,2
N/C(=N\OC(=O)c1cccnc1)c1ccc(Cl)cc1Cl,6,0.9,18,128,89,-35
N/C(=N\OC(=O)c1ccc(Cl)c(Cl)c1)c1ccccn1,46,0.5,2,131*,102,-35
O=C(/C=C\Nc1ccc2c(c1)OCO2)c1ccc2c(c1)OCO2,89*,0.1,60*,51,51,51*
CC(C)n1cc(NC(=O)c2cc(-c3ccccc3)on2)cn1,0,1,6,131*,98,-34
c1ccc2cc(CSCc3nc4ccccc4[nH]3)ccc2c1,-4,1,10,93,99,8
COc1ccc([N+](=O)[O-])cc1NC(=O)Nc1ccccc1,-3,1,17,91,87,10
Cc1ccc(OCc2ccc(C(=O)N3CCOCC3)cc2)cc1C,9,0.9,-12,142*,112,-39
C/C(=N/N=C/c1ccc(N(C)C)cc1)c1ccccc1,77*,0.2,0,133*,100,-37
COc1cc(/C=N/n2nnnc2Nc2ccccc2)cc(OC)c1OC,0,1,-9,99,107,1
CCN(CC)c1ccc(NC(=S)NC(=O)c2ccco2)cc1,8,0.9,2,142*,100,-48
Cc1ccc(C(C)C)c(OCC(=O)Nc2ccc(N3CCN(S(C)(=O)=O)CC3)cc2)c1,-5,1,-36,103,133*,-1
CCOc1cc(N2CCOCC2)c(OCC)cc1NC(=O)COC(=O)c1cc2ccccc2cc1O,-1,1,-6,96,105,4
[O-][N+]1=c2ccc(Nc3ccccc3)cc2=NC12CCCCC2,0,1,-4,134*,106,-37
O=C(Nc1cccnc1)c1cc(-c2ccccc2)on1,65*,0.3,1,106,100,-6
SMILES,FLuc inh counter,FLuc stim CS,STAT3 inh,STAT1 activator,STAT3 act,STAT1 blocker
O=C(CCN1CCN(c2ccccc2)CC1)N/N=C/c1ccccc1OC(F)F,0,1,6,105,101,-7
COc1cccc(/C=N/n2c(N)nc3ccccc32)c1OC,9,0.9,5,104,94,-4
Cc1cc2ncc(C(=O)N=CN(C)C)cn2n1,-4,1,24,102,87,-4
O=c1c2c(nc3cc(-c4ccccc4)[nH]n13)CCC2,61*,0.4,24,135*,83,-38
CCCNC(=O)[C@H](C)NC(=O)c1ccc(Br)cc1,-8,1.1,3,106,104,-8
Brc1ccc(-c2nnc(-c3ccc4c(c3)OCO4)o2)o1,60*,0.4,26,115,82,-17
CC(=O)Nc1ccc(S(=O)(=O)Nc2nc3ccccc3nc2N2CCCCCC2)cc1,-2,1,-3,99,105,1
Cc1nc(NC(=O)C2CC2)sc1C,2,1,7,103,97,-3
Cc1ccc(CSc2nc3c(c(N(C)C)n2)CCCC3)cc1,-3,1,22,103,86,-4
Clc1ccc2nc(N3CCCCC3)[nH]c2c1,39,0.6,-4,136*,104,-39
C=CCOc1ccc(/C=C/C(C)=N\O)cc1,61*,0.4,5,132*,99,-35
CC(C)CC(C(=O)O)N1C(=O)C2C3CC(C2C1=O)C1C(c2ccccc2)c2sc(=O)[nH]c2SC31 (stereo not drawn),4,1,-8,91,110,10
COc1ccc(C2CC(c3ccccc3)=NN2c2ccc(N)cc2)cc1 (stereo not drawn),-1,1,21,141*,86,-46
COc1ccc(/C=N/Nc2ncccc2[N+](=O)[O-])c(OC)c1,63*,0.4,74*,47,41,57*
CC(=O)NCCOc1nc(N(C)C)nc(N2CCCCC2)n1,-8,1.1,4,101,103,-3
Cc1cc(C)c(C#N)c(Sc2ccccc2N)n1,-4,1,-77,139*,168*,-43
Cc1cccn2c(CNC3CCCc4ccccc43)c(C(=O)N3CCCCC3)nc12 (stereo not drawn),-2,1,4,90,102,10
COc1ccc(/C(N)=N/OC(=O)c2ccc3c(c2)OCO3)cc1,69*,0.3,4,113,99,-15
Nc1cc(-c2nc3ncccc3o2)ccc1Cl,32,0.7,-36,130*,130,-32
CCN(CC)c1ccc2cc(C(N)=O)c(=O)oc2c1,19,0.8,-11,133*,109,-36
COc1ccc(C(=O)C[n+]2ccc(-c3nnc4n3CCC4)cc2)cc1,-5,1,-3,100,106,0
CCOc1nc(C)ccc1-c1noc(-c2ccccn2)n1,5,1,7,113,99,-14
COc1ccc(C2C(=O)c3ccccc3C2=O)c(OC)c1,-5,1.1,7,104,98,-4
COc1ccc(NC(=O)N/C=C/c2ccc(Cl)cc2)cc1,0,1,15,118,91,-21
Cc1ccccc1OCc1nc2c3cnn(C)c3ncn2n1,4,1,-5,141*,106,-44
O=C1N(Cc2cccnc2)C[C@@H]2C[C@@H](c3ccc4nsnc4c3)N3CCC[C@@]123,-3,1,11,102,95,-5

# Bioassay records deposited in PubChem by several laboratories.
